In ChEMBL document CHEMBL2163328, “Inhibition of TNF-α-Induced Inflammation by andrographolide via down-regulation of the PI3K/Akt signaling pathway” (J Nat Prod, 2011):
Blank lines part the entries; values can stand above or below the compound they belong to. Active and inactive are the calls of the source. No cut-off for these calls is given here.

Experiments:
[1] = tested on: HUVEC; experiment: Inhibition of TNFalpha-stimulated ICAM-1 mRNA expression in HUVEC at 10 to 25 uM pretreated for 16 hrs before TNFalpha challenge measured after 6 hrs by RT-PCR analysis; format: functional, cell-based; conditions: Homo sapiens
Outline: (§1)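 HUVEC pretreated 16 h, then TNF-α 1 ng/mL for 6 h. Total RNA isolated with TRIzol; 4 μg reverse-transcribed with M-MLV RT and oligo(dT). ICAM-1 amplified for 32 cycles (94 °C 1 min, 55 °C 1 min, 72 °C 2 min) after 95 °C for 5 min. Normalized to GAPDH; products resolved on 1% agarose and quantified by densitometry.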

[2] = tested on: HUVEC; experiment: Inhibition of TNFalpha-stimulated human ICAM-1 promoter activity expressed in HUVEC assessed as […] activity at 10 to 25 uM pretreated for 30 mins before TNFalpha challenge measured after 5 hrs by luciferase reporter gene assay; format: functional, cell-based
Outline: (§2)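 HUVEC transiently transfected by nanofection with human ICAM-1 promoter-luciferase (pIC339) plus pSV-β-galactosidase for 4 h. Pretreated 30 min, then TNF-α 1 ng/mL for 5 h. Luciferase activity measured in lysate supernatants and normalized to β-galactosidase activity for transfection efficiency. Three independent experiments.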

[3] = tested on: HUVEC; experiment: Inhibition of TNFalpha-stimulated DNA binding activity of NFkappaB in HUVEC at 10 to 25 uM pretreated for 16 hrs before TNFalpha challenge measured after 30 mins by EMSA; format: cell-based; conditions: Homo sapiens
Outline: (§3)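 EMSA: nuclear extracts prepared by hypotonic then hypertonic (400 mM KCl) extraction. 2 μg nuclear protein incubated with biotin-labeled NF-κB probe and poly(dI-dC) at room temperature for 30 min. Complexes separated on 6% TBE-PAGE, transferred to nylon and detected with streptavidin-HRP. Specificity checked with 100-fold excess unlabeled and mutant oligonucleotides.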

[4] = tested on: HUVEC; experiment: Induction of NFkappaB activation in HUVEC by EMSA; format: cell-based; conditions: Homo sapiens; outline: as §3
[5] = tested on: HUVEC; experiment: Inhibition of TNFalpha-stimulated ICAM-1 mRNA expression in HUVEC at 20 uM pretreated for 16 hrs before TNFalpha challenge measured after 6 hrs by RT-PCR analysis; format: functional, cell-based; conditions: Homo sapiens; outline: as §1
[6] = tested on: HUVEC; experiment: Inhibition of TNFalpha-stimulated human ICAM-1 promoter activity expressed in HUVEC assessed as […] activity at 20 uM pretreated for 30 mins before TNFalpha challenge measured after 5 hrs by luciferase reporter gene assay; format: functional, cell-based; outline: as §2
[7] = biological target: RAC-alpha serine/threonine-protein kinase (Homo sapiens) (UniProt P31749); experiment: Inhibition of activated Akt1 phosphorylation at Ser473 expressed in HUVEC transfected with activated AKT1 assessed as pAKT level at 10 uM after 16 hrs by Western blot analysis (reference value: 272%); format: cell-based; design: scale not given: the % may be the effect or the level left
Sequence of RAC-alpha serine/threonine-protein kinase (Homo sapiens) (P31749 whole entry): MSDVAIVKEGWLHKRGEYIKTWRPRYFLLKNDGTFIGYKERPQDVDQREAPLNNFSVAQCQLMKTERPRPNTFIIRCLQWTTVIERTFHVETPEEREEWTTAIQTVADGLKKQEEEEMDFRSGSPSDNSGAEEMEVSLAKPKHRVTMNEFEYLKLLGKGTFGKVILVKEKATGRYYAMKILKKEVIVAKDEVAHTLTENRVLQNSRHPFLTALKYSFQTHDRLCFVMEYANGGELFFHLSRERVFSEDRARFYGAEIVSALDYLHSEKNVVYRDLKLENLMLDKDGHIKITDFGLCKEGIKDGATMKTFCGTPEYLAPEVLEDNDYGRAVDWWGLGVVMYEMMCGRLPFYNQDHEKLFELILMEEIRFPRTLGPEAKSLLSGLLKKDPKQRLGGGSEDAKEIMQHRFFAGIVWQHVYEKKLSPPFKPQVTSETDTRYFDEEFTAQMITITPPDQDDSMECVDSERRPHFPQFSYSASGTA

[8] = biological target: RAC-alpha serine/threonine-protein kinase (Homo sapiens) (UniProt P31749); experiment: Inhibition of TNFalpha-stimulated Akt1 phosphorylation at Ser473 assessed as pAKT level in HUVEC at 10 uM pretreated for 16 hrs before TNFalpha challenge measured after 6 hrs by Western blot analysis (reference value: 249%); design: scale not given: the % may be the effect or the level left
[9] = biological target: RAC-alpha serine/threonine-protein kinase (Homo sapiens) (UniProt P31749); experiment: Inhibition of TNFalpha-stimulated AKT1-mediated ICAM-1 expression in HUVEC assessed as ICAM1 level at 10 uM pretreated for 16 hrs before TNFalpha challenge measured after 6 hrs by Western blot analysis (reference value: 345%); format: cell-based; design: scale not given: the % may be the effect or the level left
[10] = biological target: RAC-alpha serine/threonine-protein kinase (Homo sapiens) (UniProt P31749); experiment: Inhibition of TNFalpha-stimulated ICAM-1 expression in HUVEC transfected with activated AKT1 assessed as ICAM1 level at 10 uM incubated for 16 hrs by Western blot (reference value: 249%); format: cell-based; design: scale not given: the % may be the effect or the level left
[11] = tested on: HUVEC; experiment: Inhibition of TNFalpha-stimulated DNA binding activity of NFkappaB in HUVEC at 5 to 20 uM pretreated for 16 hrs before TNFalpha challenge measured after 30 mins by EMSA; format: cell-based; conditions: Homo sapiens; outline: as §3
[12] = tested on: HUVEC; experiment: Inhibition of TNFalpha-stimulated cell surface ICAM-1 expression in HUVEC at 5 to 20 uM pretreated for 16 hrs before TNFalpha challenge measured after 6 hrs by flow cytometry; format: functional, cell-based; conditions: Homo sapiens
Outline: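 Cell-surface ICAM-1 by flow cytometry. HUVEC pretreated 16 h, then TNF-α 1 ng/mL for 6 h. Cells detached with trypsin and stained with FITC anti-ICAM-1 at 4 °C for 45 min in the dark. Washed three times in cold PBS before analysis. Three independent experiments.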

[13] = tested on: HUVEC; experiment: Inhibition of TNFalpha-stimulated HUVEC adhesion to BCECF-AM-labeled human HL60 cells at 20 uM pretreated for 16 hrs before TNFalpha challenge measured after 6 hrs by fluorescence assay; format: functional
Outline: (§4)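 HUVEC grown to 80% confluence, pretreated 16 h, then TNF-α 1 ng/mL for 6 h. Co-incubated with 4 × 10^5 BCECF-AM-labeled HL-60 cells per well, 37 °C, 30 min. Nonadherent cells removed by inverted centrifugation at 100g for 5 min. Bound cells lysed in 1% SDS; fluorescence read at ex 490/em 520 nm and converted to adherent cells/well by standard curve. Three independent experiments.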

[14] = Cytotoxicity against TNFalpha-stimulated HUVEC assessed as cell viability at 20 uM pretreated for 16 hrs before TNFalpha challenge measured after 6 hrs by MTT assay (reference value: 103.8 +/- 6.1%); format: cell-based; conditions: human, TNFalpha-stimulated HUVEC cells; read-out: Activity
[15] = Cytotoxicity against TNFalpha-stimulated HUVEC assessed as cell viability at 10 uM pretreated for 16 hrs before TNFalpha challenge measured after 6 hrs by MTT assay (reference value: 103.8 +/- 6.1%); format: cell-based; conditions: human, TNFalpha-stimulated HUVEC cells; read-out: Activity
[16] = tested on: HUVEC; experiment: Toxicity assessed as induction of HUVEC adhesion to BCECF-AM-labeled human HL60 cells by fluorescence assay; format: cell-based; outline: as §4
[17] = Cytotoxicity against TNFalpha-stimulated HUVEC assessed as cell viability at 5 uM pretreated for 16 hrs before TNFalpha challenge measured after 6 hrs by MTT assay (reference value: 103.8 +/- 6.1%); format: cell-based; conditions: human, TNFalpha-stimulated HUVEC cells; read-out: Activity
[18] = tested on: HUVEC; experiment: Toxicity in HUVEC assessed as induction of ICAM-1 expression at 5 to 20 uM measured after 6 hrs by Western blot analysis; format: cell-based; conditions: human
[19] = tested on: HUVEC; experiment: Inhibition of TNFalpha-stimulated total ICAM-1 expression in HUVEC at 5 to 20 uM pretreated for 16 hrs before TNFalpha challenge measured after 6 hrs by Western blot analysis; format: functional, cell-based; conditions: Homo sapiens
Outline: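 HUVEC pretreated 16 h, then TNF-α 1 ng/mL for 6 h. Lysed in Tris/EDTA/PMSF/aprotinin buffer at pH 7.4; equal protein run on SDS-PAGE and transferred to PVDF. Blocked in 5% milk at 4 °C overnight, probed with anti-ICAM-1 and HRP secondary. ECL detection with densitometric quantitation. Means ± SD, n = 3.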

[20] = biological target: RAC-alpha serine/threonine-protein kinase (Homo sapiens) (UniProt P31749); experiment: Induction of Akt1 phosphorylation at Ser473 expressed in HUVEC by Western blot analysis; format: cell-based
[21] = biological target: Transcription factor p65 (Homo sapiens) (UniProt Q04206); experiment: Inhibition of TNFalpha-stimulated NFkappaB activation in HUVEC assessed as reduction of nuclear p65 level at 20 uM pretreated for 16 hrs before TNFalpha challenge measured after 30 mins by […]
Sequence of Transcription factor p65 (Homo sapiens) (Q04206 whole entry): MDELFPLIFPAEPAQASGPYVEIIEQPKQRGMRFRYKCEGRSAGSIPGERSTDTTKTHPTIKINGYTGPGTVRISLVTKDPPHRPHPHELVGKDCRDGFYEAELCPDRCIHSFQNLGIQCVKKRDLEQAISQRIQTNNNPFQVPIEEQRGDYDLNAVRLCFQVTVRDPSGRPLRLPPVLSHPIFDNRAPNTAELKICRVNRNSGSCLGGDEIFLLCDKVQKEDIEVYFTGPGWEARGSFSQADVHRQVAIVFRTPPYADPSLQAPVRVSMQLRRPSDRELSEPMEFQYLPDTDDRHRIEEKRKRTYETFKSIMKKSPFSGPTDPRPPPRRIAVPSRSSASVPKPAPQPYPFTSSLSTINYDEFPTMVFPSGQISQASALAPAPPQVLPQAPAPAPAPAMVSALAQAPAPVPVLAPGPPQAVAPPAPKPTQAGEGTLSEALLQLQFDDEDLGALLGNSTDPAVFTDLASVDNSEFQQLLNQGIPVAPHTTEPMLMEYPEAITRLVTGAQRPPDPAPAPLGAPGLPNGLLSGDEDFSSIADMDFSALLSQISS

[22] = tested on: HUVEC; experiment: Inhibition of TNFalpha-stimulated NFkappaB activation in HUVEC assessed as reduction of IkappaB degradation at 20 uM pretreated for 16 hrs before TNFalpha challenge measured after 30 mins by […]; format: cell-based; conditions: Homo sapiens
[23] = biological target: RAC-alpha serine/threonine-protein kinase (Homo sapiens) (UniProt P31749); experiment: Inhibition of TNFalpha-stimulated Akt1 phosphorylation at Ser473 in HUVEC at 20 uM pretreated for 16 hrs before TNFalpha challenge measured after 15 mins by Western blot analysis

inhibition [2]: Active | inhibition [3]: Active
Structure (SMILES): O=c1cc(N2CCOCC2)oc2c(-c3ccccc3)cccc12
inhibition [1]: Active

inhibition [6]: Active | Activity [7]: 111% | Activity [8]: 127% | Activity [9]: 36% | Activity [10]: 177% | inhibition [11]: Active | Activity [20]: inactive | inhibition [21]: Active | inhibition [23]: Active
Structure (SMILES): C=C1CC[C@@H]2[C@](C)(CO)[C@H](O)CC[C@@]2(C)[C@@H]1C/C=C1/C(=O)OC[C@H]1O [ANDROGRAPHOLIDE]
Activity [4]: inactive | inhibition [5]: Active | inhibition [12]: Active | inhibition at 20 µM [13]: 73% | viability at 6 h, 20 µM [14]: 87.5% | viability at 6 h, 10 µM [15]: 94.6% | Activity [16]: Non-toxic | viability at 6 h, 5 µM [17]: 96.4% | Activity [18]: Non-toxic | inhibition [19]: Active | inhibition [22]: Active
